Measurements from ChEMBL document CHEMBL1154352, “Toll-like receptor 7 selective synthetic oligoribonucleotide agonists: synthesis and structure-activity relationship studies” (J Med Chem, 2009).
Active and inactive are the calls of the source. The rule behind the calls is not given here.

How the values were obtained:
[1] = target: T1, Toll-like receptor 7 (Homo sapiens) (UniProt Q9NYK1); assay: Activation of human TLR7 expressed in HEK293XL assessed as fold induction of NF-kappaB activity at 50 ug/ml after 18 hrs by reporter gene assay relative to control
T1 sequence (whole entry): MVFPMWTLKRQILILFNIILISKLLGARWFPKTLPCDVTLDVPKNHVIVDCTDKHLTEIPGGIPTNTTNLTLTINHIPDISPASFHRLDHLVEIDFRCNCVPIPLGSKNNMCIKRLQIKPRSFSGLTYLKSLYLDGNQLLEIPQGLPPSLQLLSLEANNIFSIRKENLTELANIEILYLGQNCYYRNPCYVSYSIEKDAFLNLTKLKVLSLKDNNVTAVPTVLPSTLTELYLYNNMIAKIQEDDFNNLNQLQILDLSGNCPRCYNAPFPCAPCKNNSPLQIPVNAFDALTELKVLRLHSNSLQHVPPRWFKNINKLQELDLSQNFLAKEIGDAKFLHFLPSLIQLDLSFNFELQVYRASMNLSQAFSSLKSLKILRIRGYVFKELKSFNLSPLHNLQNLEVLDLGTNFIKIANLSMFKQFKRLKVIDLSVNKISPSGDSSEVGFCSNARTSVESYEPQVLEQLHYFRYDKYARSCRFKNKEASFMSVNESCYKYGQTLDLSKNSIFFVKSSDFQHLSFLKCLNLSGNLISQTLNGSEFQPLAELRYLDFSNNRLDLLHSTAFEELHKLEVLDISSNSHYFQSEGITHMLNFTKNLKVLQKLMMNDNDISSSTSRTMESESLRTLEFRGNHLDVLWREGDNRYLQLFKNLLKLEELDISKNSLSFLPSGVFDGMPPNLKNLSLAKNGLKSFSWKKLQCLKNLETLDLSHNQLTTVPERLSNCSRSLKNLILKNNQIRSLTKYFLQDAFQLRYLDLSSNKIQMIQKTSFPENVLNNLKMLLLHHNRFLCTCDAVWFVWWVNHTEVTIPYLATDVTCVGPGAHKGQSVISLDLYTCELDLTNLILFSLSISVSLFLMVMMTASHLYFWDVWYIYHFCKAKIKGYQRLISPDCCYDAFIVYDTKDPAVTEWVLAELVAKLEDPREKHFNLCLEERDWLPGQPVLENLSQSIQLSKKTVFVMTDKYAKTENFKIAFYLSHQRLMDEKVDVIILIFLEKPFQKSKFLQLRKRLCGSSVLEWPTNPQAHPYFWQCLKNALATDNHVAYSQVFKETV
In short: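 HEK293 cells stably expressing human TLR7 or TLR8, transiently transfected with SEAP reporter plasmid; medium replaced, SIMRA compounds added, 18 h incubation. Supernatant SEAP measured by QuantiBlue; expressed as fold increase in NF-κB activity over PBS control. Tabulated data at 50 μg/mL, representative of three independent experiments.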

Homo sapiens [2] = species: Homo sapiens; assay: Ratio of human TLR7 activity to human TLR8 activity
In short: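 TLR7/TLR8 ratio computed from fold NF-κB (SEAP reporter) activation in HEK293 cells stably expressing human TLR7 versus TLR8, compounds at 50 μg/mL, 18 h exposure; representative of three independent experiments.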

Homo sapiens [3] = species: Homo sapiens; assay: Immunostimulatory activity in human pDC assessed as induction of IFNalpha at 100 ug/ml after 24 hrs; type: functional
In short: (§1)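 Human pDCs plated at 1 × 10^6 cells/mL; compounds in PBS added, 37 °C for 24 h; supernatant cytokines/chemokines by human Luminex multiplex kit.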

PBMC [4] = assay: Immunomodulatory activity in human PBMC assessed as induction of IL12 at 50 ug/ml after 24 hrs; type: functional, cell-based
In short: (§2)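 Human PBMCs plated at 5 × 10^6 cells/mL; compounds dissolved in PBS added at various concentrations, 37 °C for 24 h. Supernatant cytokines/chemokines quantified with human Luminex multiplex kit.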

PBMC [5] = assay: Immunomodulatory activity in human PBMC assessed as induction of TNFalpha at 50 ug/ml after 24 hrs; type: functional, cell-based; in short: as §2
PBMC [6] = assay: Immunomodulatory activity in human PBMC assessed as induction of IFNalpha at 50 ug/ml after 24 hrs; type: functional, cell-based; in short: as §2
PBMC [7] = assay: Immunomodulatory activity in human PBMC assessed as induction of MIP1alpha at 50 ug/ml after 24 hrs; type: functional, cell-based; in short: as §2
PBMC [8] = assay: Immunomodulatory activity in human PBMC assessed as induction of MIP1beta at 50 ug/ml after 24 hrs; type: functional, cell-based; in short: as §2
PBMC [9] = assay: Immunomodulatory activity in human PBMC assessed as induction of IP10 at 50 ug/ml after 24 hrs; type: functional, cell-based; in short: as §2
PBMC [10] = assay: Immunomodulatory activity in human PBMC assessed as induction of MCP1 at 50 ug/ml after 24 hrs; type: functional, cell-based; in short: as §2
PBMC [11] = assay: Immunomodulatory activity in human PBMC assessed as induction of IL6 at 50 ug/ml after 24 hrs; type: functional, cell-based; in short: as §2
PBMC [12] = assay: Immunomodulatory activity in human PBMC assessed as induction of IL1-beta at 50 ug/ml after 24 hrs; type: functional, cell-based; in short: as §2
Homo sapiens [13] = species: Homo sapiens; assay: Immunostimulatory activity in human pDC assessed as induction of IP10 at 100 ug/ml after 24 hrs; type: functional; in short: as §1
Homo sapiens [14] = species: Homo sapiens; assay: Immunostimulatory activity in human pDC assessed as induction of IL6 at 100 ug/ml after 24 hrs; type: functional; in short: as §1
Homo sapiens [15] = species: Homo sapiens; assay: Immunostimulatory activity in human mDC assessed as induction of IFNalpha at 100 ug/ml after 24 hrs; type: functional
In short: (§3)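 Human mDCs isolated from PBMCs by CD19+ B-cell depletion then BDCA1 positive selection; plated at 1 × 10^6 cells/mL, compounds in PBS, 37 °C for 24 h; supernatant cytokines by human Luminex multiplex. Representative of four independent experiments.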

Homo sapiens [16] = species: Homo sapiens; assay: Immunostimulatory activity in human mDC assessed as induction of IP10 at 100 ug/ml after 24 hrs; type: functional; in short: as §3
Homo sapiens [17] = species: Homo sapiens; assay: Immunostimulatory activity in human mDC assessed as induction of IL12 at 100 ug/ml after 24 hrs; type: functional; in short: as §3
Homo sapiens [18] = species: Homo sapiens; assay: Immunostimulatory activity in human mDC assessed as induction of IL6 at 100 ug/ml after 24 hrs; type: functional; in short: as §3
Homo sapiens [19] = species: Homo sapiens; assay: Immunostimulatory activity in human mDC assessed as induction of TNFalpha at 100 ug/ml after 24 hrs; type: functional; in short: as §3
Mus musculus = assay: Immunomodulatory activity in C57BL/6 mouse assessed as induction of IL12 release at 25 mg/kg, sc after 2 hrs by ELISA; type: functional, organism-based; design: dose 25 mg/kg
In short: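 Female C57BL/6 wild-type mice, 5–8 weeks old, n=3; compounds given subcutaneously at 10 or 25 mg/kg. Retro-orbital blood at 2 h; serum cytokines by mouse Luminex multiplex or IL-12 ELISA.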

| fold change (FC) [1] | Ratio (Homo sapiens [2]) | Compound | Activity (Homo sapiens [3]) | Activity (PBMC [4]) | Activity (PBMC [5]) | Activity (PBMC [6]) | Activity (PBMC [7]) | Activity (PBMC [8]) | Activity (PBMC [9]) | Activity (PBMC [10]) | Activity (PBMC [11]) | Activity (PBMC [12]) | Activity (Homo sapiens [13]) | Activity (Homo sapiens [14]) | Activity (Homo sapiens [15]) | Activity (Homo sapiens [16]) | Activity (Homo sapiens [17]) | Activity (Homo sapiens [18]) | Activity (Homo sapiens [19]) | Activity (Mus musculus) |
| --- | --- | --- | --- | --- | --- | --- | --- | --- | --- | --- | --- | --- | --- | --- | --- | --- | --- | --- | --- | --- |
| 23.7 | 11.9 | Nc1ccn([C@@H]2O[C@H](COP(=O)(S)O[C@H]3[C@@H](O)[C@H](n4cnc5c(N)ncnc54)O[C@@H]3CO)[C@@H](OP(=O)(S)OC[C@H]3O[C@@H](n4ccc(=O)[nH]c4=O)[C@H](O)[C@@H]3OP(=O)(S)OC[C@H]3O[C@@H](n4ccc(=O)[nH]c4=O)[C@H](O)[C@@H]3OP(=O)(S)OC[C@H]3O[C@@H](n4ccc5c(=O)[nH]c(N)nc54)[C@H](O)[C@@H]3OP(=O)(S)OC[C@H]3O[C@@H](n4cnc5c(N)ncnc54)[C@H](O)[C@@H]3OP(=O)(S)OC[C@H]3O[C@@H](n4cnc5c(N)ncnc54)[C@H](O)[C@@H]3OP(=O)(S)OC[C@H]3O[C@@H](n4ccc5c(=O)[nH]c(N)nc54)[C@H](O)[C@@H]3OP(=O)(S)OC[C@H]3O[C@@H](n4ccc(N)nc4=O)[C@H](O)[C@@H]3OP(=O)(S)OC[C@H]3O[C@@H](n4ccc(=O)[nH]c4=O)[C@H](O)[C@@H]3OP(=O)(S)OC[C@H]3O[C@@H](n4ccc(=O)[nH]c4=O)[C@H](O)[C@@H]3OP(=O)(S)OCC(O)COP(=O)(S)O[C@H]3[C@@H](O)[C@H](n4ccc(=O)[nH]c4=O)O[C@@H]3COP(=O)(S)O[C@H]3[C@@H](O)[C@H](n4ccc(=O)[nH]c4=O)O[C@@H]3COP(=O)(S)O[C@H]3[C@@H](O)[C@H](n4ccc(N)nc4=O)O[C@@H]3COP(=O)(S)O[C@H]3[C@@H](O)[C@H](n4ccc5c(=O)[nH]c(N)nc54)O[C@@H]3COP(=O)(S)O[C@H]3[C@@H](O)[C@H](n4cnc5c(N)ncnc54)O[C@@H]3COP(=O)(S)O[C@H]3[C@@H](O)[C@H](n4cnc5c(N)ncnc54)O[C@@H]3COP(=O)(S)O[C@H]3[C@@H](O)[C@H](n4ccc5c(=O)[nH]c(N)nc54)O[C@@H]3COP(=O)(S)O[C@H]3[C@@H](O)[C@H](n4ccc(=O)[nH]c4=O)O[C@@H]3COP(=O)(S)O[C@H]3[C@@H](O)[C@H](n4ccc(=O)[nH]c4=O)O[C@@H]3COP(=O)(S)O[C@H]3[C@@H](O)[C@H](n4ccc(N)nc4=O)O[C@@H]3COP(=O)(S)O[C@H]3[C@@H](O)[C@H](n4cnc5c(N)ncnc54)O[C@@H]3CO)[C@H]2O)c(=O)n1 (stereo not given in full) | Active | 354 pg/mL | 76 pg/mL | 230 pg/mL | 5630 pg/mL | 9220 pg/mL | 287 pg/mL | 52900 pg/mL | 2730 pg/mL | 261 pg/mL | Active | Active | Active | Active | Active | Active | Active | Active |
| 16.1 | 3.4 | Nc1ccn([C@@H]2O[C@H](COP(O)(=S)O[C@H]3[C@@H](O)[C@H](n4ccc(=O)[nH]c4=O)O[C@@H]3COP(O)(=S)O[C@H]3[C@@H](O)[C@H](n4ccc(=O)[nH]c4=O)O[C@@H]3COP(O)(=S)O[C@H]3[C@@H](O)[C@H](n4ccc(N)nc4=O)O[C@@H]3COP(O)(=S)O[C@H]3[C@@H](O)[C@H](n4ccc5c(=O)[nH]c(N)nc54)O[C@@H]3COP(O)(=S)O[C@H]3[C@@H](O)[C@H](n4ccc(=O)[nH]c4=O)O[C@@H]3COP(O)(=S)O[C@H]3[C@@H](O)[C@H](n4ccc(N)nc4=O)O[C@@H]3COP(O)(=S)O[C@H]3[C@@H](O)[C@H](n4ccc5c(=O)[nH]c(N)nc54)O[C@@H]3COP(O)(=S)O[C@H]3[C@@H](O)[C@H](n4ccc(=O)[nH]c4=O)O[C@@H]3CO)[C@@H](OP(O)(=S)OC[C@H]3O[C@@H](n4ccc(=O)[nH]c4=O)[C@H](O)[C@@H]3OP(O)(=S)OC[C@H]3O[C@@H](n4ccc5c(=O)[nH]c(N)nc54)[C@H](O)[C@@H]3OP(O)(=S)OCC(O)COP(O)(=S)O[C@H]3[C@@H](O)[C@H](n4ccc5c(=O)[nH]c(N)nc54)O[C@@H]3COP(O)(=S)O[C@H]3[C@@H](O)[C@H](n4ccc(=O)[nH]c4=O)O[C@@H]3COP(O)(=S)O[C@H]3[C@@H](O)[C@H](n4ccc(N)nc4=O)O[C@@H]3COP(O)(=S)O[C@H]3[C@@H](O)[C@H](n4ccc(=O)[nH]c4=O)O[C@@H]3COP(O)(=S)O[C@H]3[C@@H](O)[C@H](n4ccc(=O)[nH]c4=O)O[C@@H]3COP(O)(=S)O[C@H]3[C@@H](O)[C@H](n4ccc(N)nc4=O)O[C@@H]3COP(O)(=S)O[C@H]3[C@@H](O)[C@H](n4ccc5c(=O)[nH]c(N)nc54)O[C@@H]3COP(O)(=S)O[C@H]3[C@@H](O)[C@H](n4ccc(=O)[nH]c4=O)O[C@@H]3COP(O)(=S)O[C@H]3[C@@H](O)[C@H](n4ccc(N)nc4=O)O[C@@H]3COP(O)(=S)O[C@H]3[C@@H](O)[C@H](n4ccc5c(=O)[nH]c(N)nc54)O[C@@H]3COP(O)(=S)O[C@H]3[C@@H](O)[C@H](n4ccc(=O)[nH]c4=O)O[C@@H]3CO)[C@H]2O)c(=O)n1 (stereo not given in full) | Active | 671 pg/mL | 688 pg/mL | 373 pg/mL | 15500 pg/mL | 27600 pg/mL | 167 pg/mL | 47400 pg/mL | 5580 pg/mL | 688 pg/mL | Active | Active | Active | Active | Active | Active | Active | Active |
